Assay [1] deals with CCRF-CEM. The assay can be described thus: Tested for the inhibitory activity of virus induced giant cell formation in HIV-2 infected CEM cells. Format: functional, cell-based. To be noted: Homo sapiens.
In assay [2] the test system is MT4. The assay can be described thus: Tested for the cytotoxic concentration required to reduce the number of viable mock infected MT-4 cells. Format: functional. To be noted: Homo sapiens. An outline of the steps:
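Mock-infected MT-4 cells (5 × 10^5/mL) in RPMI-1640 with 10% FCS were exposed to compound dilutions (100 to 0.006 µg/mL). Viable cells were counted by trypan blue at day 5; about 150-200 cells were counted in controls. CC50 is the concentration that reduces viable cell number by 50%.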

Assay [3] has as its system MT4. The assay can be described thus: Tested for the ratio between CC50 (MT-4) to EC50 (MT-4). The class given is functional, Homo sapiens.
Assay [4] deals with MT4. The assay can be described thus: Tested for the inhibitory activity of HIV-1 infected MT-4 cells. Format: functional, cell-based. The conditions noted are these: Homo sapiens. An outline of the steps: (§1)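 MT-4 cells (5 × 10^5/mL) grown in RPMI-1640 with 10% FCS, 2 mM L-glutamine and 0.075% NaHCO3. Infected with HIV-1 or HIV-2 at 100 CCID50/mL and mixed with compound dilutions (100 to 0.006 µg/mL). After 5 days viable cells were counted by trypan blue staining. EC50 is the concentration that reduces viable-cell loss in infected cultures by 50%.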

Assay [5] is filed under the species Homo sapiens. The assay can be described thus: Inhibition of HIV-1Ba-L replication was measured after 14 days postvirus challenge by HIV-p24 ELISA at the dosage of 0.034 uM concentration in human macrophages. Format: functional. To be noted: 336 h. The method, boiled down:
(§2)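 Human monocyte/macrophages isolated by 5-day adherence to plastic (10^6 cells/well), >95% pure by esterase and Giemsa staining. Infected with 500 minimal infective doses/well of HIV-1/Ba-L. Compound added from 30 min before virus challenge. Virus excess removed at 48 h and medium renewed with compound. Virus production read by p24 ELISA at day 14. Data are the mean of two independent experiments.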

Assay [6] is filed under the species Homo sapiens. The assay is described as follows: Inhibition of HIV-1Ba-L replication was measured after 14 days postvirus challenge by HIV-p24 ELISA at the dosage of 3.4 uM concentration in human macrophages. Format: functional. To be noted: 336 h. The method, boiled down: as §2
A general note: ELISA stands for enzyme-linked immunosorbent assay.

For assay [7], the system named is CCRF-CEM. The assay can be described thus: Tested for the inhibitory activity of virus induced giant cell formation in HIV-1 infected CEM cells. Format: functional, cell-based. The conditions noted are these: Homo sapiens.
Assay [8] is filed under the species Homo sapiens. The assay is described as follows: Inhibition of HIV-1Ba-L replication was measured after 14 days postvirus challenge by HIV-p24 ELISA at the dosage of 0.85 uM concentration in human macrophages. The class given is functional. The conditions noted are these: 336 h. The method, boiled down: as §2
In assay [9] the test system is MT4. The assay is described as follows: Tested for the inhibitory activity of HIV-2 infected MT-4 cells. To be noted: Homo sapiens. Format: functional, cell-based. The method, boiled down:
as §1

Assay [10] is filed under the species Homo sapiens. The assay can be described thus: Inhibition of HIV-1Ba-L replication was measured after 14 days postvirus challenge by HIV-p24 ELISA at the dosage of 0.17 uM concentration in human macrophages. To be noted: 336 h. The class given is functional. An outline of the steps: as §2
The species named for assay [11] is Homo sapiens. The assay can be described thus: Inhibition of HIV-1Ba-L replication was measured after 14 days postvirus challenge by HIV-p24 ELISA at the dosage of 3.3 uM concentration in human macrophages. To be noted: 336 h. The class given is functional. An outline of the steps:
as §2

For assay [12], the species on record is Homo sapiens. The assay is described as follows: Inhibition of HIV-1Ba-L replication was measured after 14 days postvirus challenge by HIV-p24 ELISA at the dosage of 0.033 uM concentration in human macrophages. The class given is functional. To be noted: 336 h. The method, boiled down: as §2
Assay [13] is filed under the species Homo sapiens. The assay is described as follows: Inhibition of HIV-1Ba-L replication was measured after 14 days postvirus challenge by HIV-p24 ELISA at the dosage of 0.8 uM concentration in human macrophages. The class given is functional. The conditions noted are these: 336 h. The method, boiled down: as §2
The species named for assay [14] is Homo sapiens. The assay is described as follows: Inhibition of HIV-1Ba-L replication was measured after 14 days postvirus challenge by HIV-p24 ELISA at the dosage of 0.16 uM concentration in human macrophages. The class given is functional. The conditions noted are these: 336 h. An outline of the steps:
as §2

Turning to `CCCc1cn([C@@H]2O[C@H](CO[Si](C)(C)C(C)(C)C)[C@@]3(OS(=O)(=O)C=C3N)[C@H]2O[Si](C)(C)C(C)(C)C)nn1`, the EC50 – broadly, the concentration needed to bring the measured effect to its halfway point – with CCRF-CEM [1] was more than 35000 nM; with MT4 [4], 920 nM; in the assay with CCRF-CEM [7], 1300 nM; in the assay with MT4 [9], more than 170000 nM. The CC50 – broadly, the concentration that lowers cell viability or growth by half – in the assay with MT4 [2] is more than 170000 nM. Moreover, in the assay with MT4 [3], the Ratio is given as more than 185. Moreover, testing at 0.034 µM in the assay listed under Homo sapiens [5] gave an inhibition of 0%. The inhibition – broadly, the relative decrease from the control value, in per cent – at 3.4 µM in the assay listed under Homo sapiens [6] came out at 67%. Moreover, the inhibition at 0.85 µM in the assay filed under Homo sapiens [8] is 42%. In addition, the inhibition at 0.17 µM in the assay listed under Homo sapiens [10] came to 12%.

In the assay filed under Homo sapiens [11], `CN(C)C(=O)c1cnnn1[C@@H]1O[C@H](CO[Si](C)(C)C(C)(C)C)[C@@]2(OS(=O)(=O)C=C2N)[C@H]1O[Si](C)(C)C(C)(C)C` showed an inhibition at 3.3 µM of more than 99%. The EC50 with CCRF-CEM [1] is more than 7000 nM; in the assay on MT4 [4], 60 nM; in the assay on CCRF-CEM [7], 120 nM; with MT4 [9] it was more than 30000 nM. For the same compound, the inhibition at 0.033 µM in the assay listed under Homo sapiens [12] was found to be 0%. The same compound gave a 50% cytotoxic concentration (CC50) in the assay on MT4 [2] of 20000 nM. In addition, the Ratio with MT4 [3] was 335. The same compound displayed an inhibition at 0.8 µM in the assay filed under Homo sapiens [13] of more than 99%. In the assay listed under Homo sapiens [14], the inhibition at 0.16 µM stood at 42%.

Turning to `CCOC(=O)c1cn([C@@H]2O[C@H](CO[Si](C)(C)C(C)(C)C)[C@@]3(OS(=O)(=O)C=C3N)[C@H]2O[Si](C)(C)C(C)(C)C)nn1`, the inhibition at 3.3 µM in the assay listed under Homo sapiens [11] was more than 99%. Moreover, the EC50 in the assay with CCRF-CEM [1] was more than 165000 nM; in the assay on MT4 [4], 790 nM; in the assay on CCRF-CEM [7], 540 nM; in the assay with MT4 [9] it was not below 165000 nM. Besides, the inhibition at 0.033 µM in the assay filed under Homo sapiens [12] amounted to 0%. Moreover, in the assay on MT4 [2], the cytotoxic concentration (CC50) was more than 165000 nM. The Ratio in the assay on MT4 [3] is listed as more than 209. Besides, the inhibition at 0.8 µM in the assay listed under Homo sapiens [13] turned out to be 98%. The compound also had an inhibition at 0.16 µM in the assay listed under Homo sapiens [14] of 20%.

The values above are taken from ChEMBL document CHEMBL1127787, “1,2,3-Triazole-[2',5'-bis-O-(tert-butyldimethylsilyl)-beta-D- ribofuranosyl]-3'-spiro-5"-(4"-amino-1",2"-oxathiole 2",2"-dioxide) (TSAO) analogues: synthesis and anti-HIV-1 activity” (J Med Chem, 1994).
